Assay results collected from several papers.
Compare with care: the assays were run in different laboratories.
HTR2A: 5-hydroxytryptamine receptor 2A (HTR2A, Homo sapiens, UniProt P28223)
ADORA2A: Adenosine receptor A2a (ADORA2A, Homo sapiens, UniProt P29274)
HDAC2: Histone deacetylase 2 (HDAC2, Homo sapiens, UniProt Q92769)

The Ki of `N#C[C@@]12C[C@@H]1[C@@H](n1cnc3c(NCc4cccc(Cl)c4)nc(I)nc31)[C@H](O)[C@@H]2O` is reported as 4.9 µM (HTR2A; ligand displacement; radioligand).
The EC50 of `CC(C)=CCNc1ncnc2c1ncn2[C@@H]1O[C@H](CO)[C@@H](O)[C@H]1O` is reported as 6.4 µM (ADORA2A; G protein activation; agonist).
`COc1ccccc1CC1CCN(CC(=O)c2cc(C)[nH]c2C)C1` (stereo not drawn) gave an IC50 of 13.2 µM (HTR2A; calcium signal; antagonist).
The Ki of `O=C(NO)c1cncc(OS(=O)(=O)Oc2ccc(C(F)(F)F)cc2)c1` is reported as 1.31 µM (HDAC2; enzyme activity; inhibitor; fluorescence).
For `CN(C)c1ncnc2c1ncn2[C@@H]1O[C@H](CO)[C@@H](O)[C@H]1O`, the EC50 was 3.2 µM (ADORA2A; G protein activation; agonist).
With `Cc1[nH]c2ccccc2c1SCCNC(=O)C1NCCC1C1CC1` (stereo not drawn) the IC50 was 31.7 µM (HTR2A; calcium signal; antagonist).
With `N#C[C@@]12C[C@@H]1[C@@H](n1cnc3c(N[C@@H](C4CCC4)C4CC4)nc(I)nc31)[C@H](O)[C@@H]2O` the Ki was > 10 µM (ADORA2A; ligand displacement; radioligand).
`O=C(/C=C/c1cccc(OS(=O)(=O)Oc2ccc(C(F)(F)F)cc2)c1)NO` gave a Ki of 0.105 µM (HDAC2; enzyme activity; inhibitor; fluorescence).
The Kd of `C=CCO[C@H]1O[C@H](CO)[C@@H](OP(=O)(O)O[C@H]2O[C@H](CO)[C@@H](O)[C@H](O)[C@@H]2O)[C@H](O)[C@@H]1O` is reported as 1.59 µM (CLEC4E (Homo sapiens, UniProt Q9ULY5); binding; BLI).
